The subject of test [1] is MCF7. Kind of test: Cytotoxicity against human MCF7 cells assessed as decrease in cell viability after 72 hrs by MTS assay. It counts as functional, cell-based. The conditions noted are these: MCF7, 72 h. Summed up: (§1)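 Cell proliferation assay using the MTS reagent. Compounds were tested as a dilution series, and EC50 values were derived from the concentration–response data.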

Test [2] deals with MES-SA/Dx5. Put plainly: Cytotoxicity against human MES-SA/Dx5 cells assessed as decrease in cell viability after 72 hrs by MTS assay. It counts as functional, cell-based. Conditions: MES-SA/Dx5, 72 h. Summed up: as §1
(Tetrazolium dyes change colour on reduction, which living cells bring about.)

Test [3] deals with MES-SA. Put plainly: Cytotoxicity against human MESSA cells assessed as decrease in cell viability after 72 hrs by MTS assay. It counts as functional, cell-based. The method, boiled down: as §1
In test [4] the test system is HUVEC. Put plainly: Cytotoxicity against human HUVEC cells assessed as decrease in cell viability after 72 hrs by MTS assay. It counts as cell-based. The method, boiled down: as §1
Test [5] has as its system CCRF S-180. Kind of test: Cytotoxicity against mouse S180 cells assessed as decrease in cell viability after 72 hrs by MTS assay. The format is functional, cell-based. Conditions: CCRF S-180, 72 h. The method, boiled down:
as §1

Test [6] relates to HepG2. Put plainly: Cytotoxicity against human HepG2 cells assessed as decrease in cell viability after 72 hrs by MTS assay. It counts as functional, cell-based. Conditions: HepG2, 72 h. Summed up: as §1
The test system of test [7] is 786-0. Put plainly: Cytotoxicity against human 786-O cells assessed as decrease in cell viability after 72 hrs by MTS assay. It counts as functional, cell-based. The conditions noted are these: 786-0, 72 h. The method, boiled down: as §1
For test [8], the system named is HCT-116. Put plainly: Cytotoxicity against human HCT116 cells assessed as decrease in cell viability after 72 hrs by MTS assay. It counts as functional, cell-based. Conditions: HCT-116, 72 h. The method, boiled down: as §1
The subject of test [9] is NCI-H1975. Put plainly: Cytotoxicity against human NCI-H1975 cells assessed as decrease in cell viability after 72 hrs by MTS assay. The format is functional, cell-based. Conditions: NCI-H1975, 72 h. Summed up: as §1
In test [10] the test system is U-87 MG. Kind of test: Cytotoxicity against human U87MG cells assessed as decrease in cell viability after 72 hrs by MTS assay. The format is functional, cell-based, U-87MG ATCC. The method, boiled down:
as §1

Test [11] concerns SK-OV-3. Put plainly: Cytotoxicity against human SKOV3 cells assessed as decrease in cell viability after 72 hrs by MTS assay. It counts as functional, cell-based. The conditions noted are these: SK-OV-3, 72 h. The method, boiled down: as §1
In test [12] the test system is BXPC-3. Kind of test: Cytotoxicity against human BxPC3 cells assessed as decrease in cell viability after 72 hrs by MTS assay. It counts as functional, cell-based. Conditions: BXPC-3, 72 h. Summed up: as §1

The record followed here is ChEMBL document CHEMBL4266027, “Cyanobufalins: Cardioactive Toxins from Cyanobacterial Blooms” (J Nat Prod, 2018).

Molecules are shown by their SMILES.

For orientation: EC50 means the midpoint of the concentration-response curve. For `CC1(C)[C@H]2OC(=O)O[C@H]2[C@@H](O)[C@]2(C=O)[C@H]3CC[C@]4(C)[C@@H](c5ccc(=O)oc5)[C@@H](Cl)C[C@]4(O)C3=CC[C@@H]12`, the EC50 in test [1] is 960 nM; in [2], 720 nM; in test [3] it was 940 nM; in [4], 800 nM; in test [5] it was greater than 20000 nM; in [6] it was 1300 nM. Also, the EC50 amounted to 350 nM in test [7]; 610 nM in [8]; 590 nM in [9]; 610 nM in test [10]; 530 nM in test [11]; 1000 nM in test [12].
